Non-standard residues stand in square brackets, D forms with d. No end group written: not given here. pS = N[C@@H](COP(=O)(O)O)C(=O)O
How the values were obtained:
[1] = tested on: B cells from MRL/lpr mice; assay: Internalization and colocalization in purified B cells, confocal microscopy; type: cell-based, mouse; settings: PBS-2% FCS
[2] = tested on: chaperone-mediated autophagy (CMA) in NIH3T3 cells; assay: CMA activity, KFERQ-PA-mCherry1 reporter; type: cell-based, mouse; settings: NIH3T3, serum-free medium, 10 and 30 μM peptide, 12 h; N > 50 cells; Fig. 4
In short: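 NIH3T3 cells stably expressing the photoactivable KFERQ-PA-mCherry1 reporter were photoactivated, then kept in serum-free medium to maximally activate CMA, with or without 10 or 30 μM test peptide for 12 h. Scrambled and unphosphorylated peptides served as controls. Nuclei were stained with DAPI. Fluorescent puncta per cell were counted in at least 50 cells. Results are mean + SEM; Student t test.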

HSPA8 = HSPA8 (Bos taurus, UniProt P19120); assay: HSPA8 ATPase activity; type: biochemical; settings: HSPA8 500 nM without HSP40; 100 μM ATP; 3 h at 37°C; luminescence; 3 independent experiments; Fig. 1D
Chain of HSPA8 (P19120 whole entry): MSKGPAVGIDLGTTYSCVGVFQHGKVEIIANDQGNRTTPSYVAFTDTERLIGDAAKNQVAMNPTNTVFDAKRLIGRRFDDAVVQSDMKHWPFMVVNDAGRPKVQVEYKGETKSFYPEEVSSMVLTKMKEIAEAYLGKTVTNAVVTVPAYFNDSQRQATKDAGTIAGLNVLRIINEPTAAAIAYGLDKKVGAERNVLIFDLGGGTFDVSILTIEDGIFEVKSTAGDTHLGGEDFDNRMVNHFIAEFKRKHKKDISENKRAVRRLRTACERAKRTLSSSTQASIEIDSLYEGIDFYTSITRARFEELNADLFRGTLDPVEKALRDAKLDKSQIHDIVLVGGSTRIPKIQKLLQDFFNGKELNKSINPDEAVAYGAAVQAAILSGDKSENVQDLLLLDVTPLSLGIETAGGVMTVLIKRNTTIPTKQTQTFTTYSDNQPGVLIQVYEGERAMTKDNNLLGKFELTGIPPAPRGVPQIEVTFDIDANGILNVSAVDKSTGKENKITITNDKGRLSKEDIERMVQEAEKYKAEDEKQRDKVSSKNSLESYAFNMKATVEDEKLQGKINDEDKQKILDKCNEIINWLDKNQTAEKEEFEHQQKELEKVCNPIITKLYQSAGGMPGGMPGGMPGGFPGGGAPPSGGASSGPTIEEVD

MRL/lpr mice splenocytes = assay: Intracellular localization in splenocytes after iv administration; type: in vivo, mouse; settings: 1 h after iv administration; Fig. S5
In short: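 MRL/lpr mice (10–12 wk old) received 100 μg Alexa Fluor 488-labeled peptide intravenously. Splenocytes taken 1 h after injection were incubated for 30 min at 37°C in complete RPMI with 100 nM LysoTracker Red DND-99 or 500 nM MitoTracker Deep Red FM. After washing in the same medium, they were imaged immediately by confocal microscopy.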

[3] = tested on: CTSD/cathepsin D and CTSL/cathepsin L; assay: Stability in artificial lysosomal fluid; type: in vitro ADME
[4] = Stability in matrices of isolated lysosomes; type: in vitro ADME; settings: pH 4.2, 5.3, 7.2
In short: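 Peptide stability was tested in artificial lysosomal fluid at pH 4.2, 5.3 and 7.2. The fluid was supplemented with CTSD plus CTSL or with matrix extracted from isolated lysosomes. Samples were analysed by analytical RP-HPLC at 220 nm using water + 0.1% TFA and acetonitrile + 0.08% TFA eluents. Degradation was judged from the remaining intact-peptide peak area at several time intervals.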

[5] = tested on: chaperone-mediated autophagy (CMA) in NIH3T3 cells; assay: CMA activity, KFERQ-PS-Dendra reporter, high-content microscopy; type: cell-based, mouse; settings: 6 P140 concentrations, serum, starvation, paraquat 50 μM, > 700 cells, compared to an inactive P140 analog, Fig. S9
[6] = tested on: lysosomes isolated from mouse liver; assay: CMA in vitro: GAPDH binding and uptake by isolated lysosomes; type: biochemical
CTSD = CTSD protein in purified B cells of treated mice, western immunoblotting; type: in vivo; settings: MRL/lpr mice, 100 μg P140/mouse/injection once or 6 times at daily intervals; Fig. 5F
In short: (§1)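 MRL/lpr mice (10–13 wk old, 3 per group) received 100 μg test peptide per injection. Dosing was either once, with cells taken 5 d later, or 6 times at daily intervals, with cells taken 1 d after the last injection. Purified B cells were immunoblotted and band intensity was expressed relative to β-ACTA. Ratios were normalized to untreated MRL/lpr mice and given as mean of 3 mice + SD; at least 2 independent experiments.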

LAMP1 = LAMP1 protein in purified B cells of treated mice, western immunoblotting; type: in vivo; settings: MRL/lpr mice, 100 μg P140/mouse/injection once or 6 times at daily intervals; Fig. 5F
In short: as §1

LAMP2A = assay: Lamp2a mRNA in purified B cells, qRT-PCR; type: in vivo, mouse; settings: B cells of MRL/lpr mice; Fig. S13
MRL/lpr lupus-prone mice = settings: cited from earlier work
lupus patients = settings: phase II clinical trials; cited from earlier work
[7] = tested on: HSPA8/HSC70/HSP73 chaperone; settings: cited from earlier work
[8] = tested on: major histocompatibility complex class II (MHCII) molecules; settings: cited from earlier work
[9] = target: HSPA8 N-terminal fragment 1-386 (nucleotide binding domain) (human, UniProt P11142 1-386); assay: ELISA
Chain of HSPA8 N-terminal fragment 1-386 (nucleotide binding domain) (P11142 1-386): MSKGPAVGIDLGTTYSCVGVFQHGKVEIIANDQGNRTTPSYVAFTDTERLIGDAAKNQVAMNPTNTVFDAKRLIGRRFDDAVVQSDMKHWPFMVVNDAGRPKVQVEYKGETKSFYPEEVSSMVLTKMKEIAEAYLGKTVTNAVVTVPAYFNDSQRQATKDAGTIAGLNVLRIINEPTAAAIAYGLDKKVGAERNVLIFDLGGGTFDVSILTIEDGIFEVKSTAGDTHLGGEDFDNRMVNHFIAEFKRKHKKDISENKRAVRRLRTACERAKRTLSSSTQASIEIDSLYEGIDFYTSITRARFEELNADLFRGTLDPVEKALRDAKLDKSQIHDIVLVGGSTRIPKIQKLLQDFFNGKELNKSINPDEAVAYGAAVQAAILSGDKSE

[10] = administered intravenously to MRL/lpr mice

131–151: unphosphorylated (nonprotective) peptide 131–151 of SNRNP70/U1–70K (RIHMVYSKRSGKPRGYAFIEY; UniProt P08621 131-151, looked up, fragment) [reference compound]
colocalization with early endosomal marker EEA1, ex vivo ([1]; 10 μM Alexa Fluor 488-labeled peptide, 15 min at 37°C, Fig. 3B, S6B, C): colocalization with EEA1 was hardly seen | CMA activity, average number of fluorescent puncta per cell [2]: did not observe any changes in CMA activity

RIHMVYSKRpSGKPRGYAFIEY [P140]
endogenous HSPA8 ATPase activity (HSPA8): effectively increase both the endogenous and HSP40-stimulated ATPase activities of HSPA8 in a peptide dose-dependent manner | entry pathway into B lymphocytes ([1]; B lymphocytes from 12-wk-old MRL/lpr mice, Alexa Fluor 488-labeled peptide 10 μM, 30 min at 37°C, confocal, Fig. 2A): endocytosed by a clathrin-dependent mechanism | localization by LysoTracker Red / MitoTracker Deep Red counterstaining (MRL/lpr mice splenocytes): accumulated into lysosomes | time for which the phosphoryl moiety was preserved ([3]; ALF, pH 4.2, 37°C, LC-MS, Fig. S8): about 2 h | dependence of stability on pH ([3]; pH 5.3 and 7.2 compared to 4.2, medium not given): more stable at higher pH (5.3 and 7.2 compared to 4.2) | stability over pH in CMA+ lysosomal extracts [4]: remains stable on a large range of pH | CMA activity, average number of fluorescent puncta per cell [2]: clearly diminished the average number of puncta per cell in a dose-dependent manner | CMA activity, average number of puncta per cell [5]: significantly diminish CMA activity in a peptide concentration-dependent manner | GAPDH associated with lysosomes, exogenous HSPA8 added ([6]; as above with exogenous HSPA8 in the incubation media, Fig. S10B): not even when exogenous HSPA8 was added | uptake of GAPDH by lysosomes ([6]; difference of GAPDH with and without protease inhibitors, Fig. S10C, D): did not significantly modify binding or uptake of GAPDH by CMA | GAPDH associated with lysosomes ([6]; lysosomes 75 μg protein pretreated with protease inhibitors, GAPDH 25 μg, 20 min at 37°C, pH 7.3, increasing peptide concentrations, immunoblot, Fig. S10A): did not modify the amount of GAPDH recovered in lysosomes | binding of GAPDH to lysosomes ([6]; lysosomes without protease inhibitors, Fig. S10C, D): did not significantly modify binding or uptake of GAPDH by CMA | CTSD expression in purified B cells (CTSD): highly significant reduction | LAMP1 expression in purified B cells (LAMP1): A similar trend was observed for LAMP1 expression | Lamp2a mRNA level (LAMP2A): lack of change at the mRNA level | protective effect in lupus-prone mice (MRL/lpr lupus-prone mice; MRL/lpr mice): displays protective properties | MHCII expression (MRL/lpr lupus-prone mice; MRL/lpr mice, earlier work): decreases MHCII overexpression | signs of systemic autoimmunity (proteinuria, vasculitis, dermatitis, anti-DNA antibody production) (MRL/lpr lupus-prone mice; MRL/lpr mice, earlier work): attenuates biological and clinical signs of systemic autoimmunity | HSPA8 expression (MRL/lpr lupus-prone mice; [10]): decreases the HSPA8 overexpression observed in this murine strain | autophagy markers SQSTM1/p62 and LC3-II (MRL/lpr lupus-prone mice; [10]): increases the accumulation of the autophagy markers SQSTM1/p62 (sequestosome 1) and LC3-II | protective effect in lupus patients (lupus patients): displays protective properties | binding to HSPA8 [7]: readily binds to HSPA8 | binding to MHCII molecules [8]: binds both the HSPA8/HSC70/HSP73 chaperone and major histocompatibility complex class II (MHCII) molecules

RIHMVYSKR[pS]GKPRGYAFIEY [P140 peptide (SNRNP70/U1-70K 131-151, phosphoserine 140)]
binding result [9]: binds

Source: article PMC4502742 (Autophagy, 2015)
